This is an account of results in paper PMC4186684 (Molecular Pharmaceutics, 2014).

One data set has as its system P. aeruginosa (PAO1). Kind of data set: MIC by broth microdilution. Conditions: Pseudomonas aeruginosa. Format: cell-based. The gist of the method: (§1)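 Cultures were grown overnight in tryptic soy broth at 37 °C, shaken at 175 rpm, then diluted from 1 × 10⁸ to 1 × 10⁵ CFU/mL. Peptides were 5 mM stocks in water, or in 50 mM NH₄HCO₃ for poorly soluble ones. Test compound was mixed 1:39 (v/v) with the suspension, serially 2-fold diluted and incubated statically overnight at 37 °C. MIC was the lowest concentration with no visible growth, in triplicate. Controls were tetracycline (MRSA) and tobramycin (P. aeruginosa).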
For orientation: In broth dilution the organism is exposed to a series of concentrations in liquid medium.

The test system of a further data set is SK-OV-3 cells. In words: Confocal laser scanning microscopy of cellular uptake. In kind it is cell-based, human. The settings on record: 10 μM, 1 h at 37 °C, Opti-MEM I, 488 nm excitation. An outline of the steps: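 SK-OV-3 cells were seeded on coverslips in complete EMEM at 1 × 10⁵ cells/well and held at 50% confluency. Medium was replaced with fluorescein-labeled test peptide in Opti-MEM I reduced serum medium for 1 h at 37 °C. Cells were washed three times with PBS containing Ca/Mg and mounted. Imaging used 488 nm argon laser excitation and a 505–530 nm band-pass filter. FAM served as the comparison.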

Data set [1] concerns methicillin-resistant S. aureus (MRSA, ATCC 43300). Kind of data set: MIC by broth microdilution. In kind it is cell-based. The settings on record: Staphylococcus aureus, ATCC43300|MRSA. An outline of the steps: as §1
For the next data set, the system named is MRSA (ATCC 43300). Kind of data set: MIC used as basis of the time-kill studies. Conditions: Staphylococcus aureus, ATCC43300|MRSA. In kind it is cell-based.
Another data set has as its system E. coli (ATCC 35218). In words: MIC used as basis of the time-kill studies. In kind it is cell-based. Conditions: Escherichia coli, ATCC35218.

The term MIC denotes the lowest concentration that inhibits growth of the organism.

In brackets after ≈: the same amount, converted by molar mass.

`NC[C@H]1O[C@H](O[C@H]2[C@H](O)[C@@H](O[C@H]3O[C@H](CO)[C@@H](O)[C@H](N)[C@H]3O)[C@H](N)C[C@@H]2N)[C@H](N)C[C@@H]1O` [tobramycin] had an MIC in the data set on P. aeruginosa (PAO1) of 0.731 µg/mL (≈ 1.56 µM).

5(6)-Carboxyfluorescein [FAM]: the “intracellular fluorescence / localisation (CLSM)” value with SK-OV-3 cells is “no significant fluorescence”.

With `CN(C)[C@@H]1C(O)=C(C(N)=O)C(=O)[C@@]2(O)C(O)=C3C(=O)c4c(O)cccc4[C@@](C)(O)[C@H]3C[C@@H]12` [tetracycline], the MIC was found to be 0.156 µg/mL (≈ 0.351 µM) in data set [1], 0.5 µg/mL (≈ 1.13 µM) in the data set with MRSA (ATCC 43300) and 2 µg/mL (≈ 4.5 µM) in the data set on E. coli (ATCC 35218).
